Experimental data as given in ChEMBL document CHEMBL3259528, “Exploring 5-nitrofuran derivatives against nosocomial pathogens: synthesis, antimicrobial activity and chemometric analysis” (2014).
In brackets after ≈: the same amount, converted by molar mass. Activity calls are given as the source filed them. The calls are words filed in the database; no cut-off is given here.

Assays:
[1] = test system: Staphylococcus aureus; test: Antimicrobial activity against Staphylococcus aureus ATCC 29213 after 24 to 48 hrs by two-fold broth microdilution method; format: functional
[2] = test system: Enterococcus faecalis; test: Antimicrobial activity against Enterococcus faecalis ATCC 29212 after 24 to 48 hrs by two-fold broth microdilution method; format: functional
[3] = test system: Candida albicans; test: Antimicrobial activity against Candida albicans ATCC 537Y after 48 hrs by two-fold broth microdilution method; format: functional
How it was run: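 Two-fold serial dilutions in RPMI 1640 per CLSI M27-A2. Stocks in DMSO/RPMI 1:20 v/v. Test range 1.0–64 µM. Inoculum set to 0.5 McFarland, then diluted in saline and RPMI 1640. Plates held at 35 °C for 48 h. MIC is the lowest concentration giving prominent growth reduction. Run in triplicate.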

[4] = test system: Staphylococcus aureus; test: Antimicrobial activity against Staphylococcus aureus ATCC 29213 after 18 hrs by modified broth microdilution method; format: functional
How it was run: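 PGI90, the concentration giving 90% growth inhibition, fitted with an exponential growth curve from at least seven concentrations of the MIC assay. Inhibition % = [(Ac − Ap)/Ac] × 100 from A620 of drug-free control versus drug-treated culture. Checked by a modified broth microdilution (Phase 2).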

[5] = test system: Klebsiella pneumoniae; test: Antimicrobial activity against Klebsiella pneumoniae ATCC 700603 at 128 uM after 24 to 48 hrs by two-fold broth microdilution method; format: functional, organism-based
How it was run: (§1)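 Antibacterial microdilution in CAMH, inoculum 0.5 McFarland diluted in saline/CAMH, 35 °C for 18 h, with further reads at 24 and 48 h. Activity is scored at the maximum tested concentration, 128 µM. Triplicate.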

[6] = test system: Escherichia coli; test: Antimicrobial activity against Escherichia coli ATCC 25922 after 24 to 48 hrs by two-fold broth microdilution method; format: functional
[7] = test system: Enterobacter cloacae; test: Antimicrobial activity against Enterobacter cloacae ATCC 23355 at 128 uM after 24 to 48 hrs by two-fold broth microdilution method; format: functional, organism-based; how it was run: as §1
[8] = test system: Serratia marcescens; test: Antimicrobial activity against Serratia marcescens ATCC 14576 at 128 uM after 24 to 48 hrs by two-fold broth microdilution method; format: functional, organism-based; how it was run: as §1

`CCc1ccc(C(=O)N/N=C/c2ccc([N+](=O)[O-])o2)cc1` was tested, and the MIC [1] was 4 µM (≈ 1.15 µg/mL), the MIC90 [1] was 3.68 µM (≈ 1.06 µg/mL) and the MIC [2] was 64 µM (≈ 18.4 µg/mL). The MIC90 [2] was 69.1 µM (≈ 19.9 µg/mL), the MIC [3] was 32 µM (≈ 9.19 µg/mL) and the MIC90 [3] was 54 µM (≈ 15.5 µg/mL). The “log(1/MIC>90)” value [4] was 5.43, the Activity [5] was “inactive” and the MIC [6] was 64 µM (≈ 18.4 µg/mL). The MIC90 [6] was 110 µM (≈ 31.7 µg/mL), the Activity [7] was “inactive” and the Activity [8] was “inactive”.
`CCC(C)n1ncn(-c2ccc(N3CCN(c4ccc(OCC5COC(Cn6cncn6)(c6ccc(Cl)cc6Cl)O5)cc4)CC3)cc2)c1=O` (centres undefined) [ITRACONAZOLE] was tested, and the MIC [3] was less than 20 µM.
`O=C(N/N=C/c1ccc([N+](=O)[O-])o1)c1ccccc1` showed an MIC [1] of 4 µM (≈ 1.04 µg/mL), an MIC90 [1] of 5.27 µM (≈ 1.37 µg/mL) and an MIC [2] of 32 µM (≈ 8.3 µg/mL). It also gave an MIC90 [2] of 58.8 µM (≈ 15.2 µg/mL), an MIC [3] of 32 µM (≈ 8.3 µg/mL) and an MIC90 [3] of 60.3 µM (≈ 15.6 µg/mL). For the same compound, the “log(1/MIC>90)” value [4] was 5.28, the Activity [5] was “inactive” and the MIC [6] was 16 µM (≈ 4.15 µg/mL). The MIC90 [6] was 30.4 µM (≈ 7.89 µg/mL), the Activity [7] was “inactive” and the Activity [8] was “inactive”.
With `Cc1cc(NS(=O)(=O)c2ccc(N)cc2)no1` [SULFAMETHOXAZOLE] the MIC [6] was 16 µM (≈ 4.05 µg/mL) and the Activity [8] was “inactive”.
Compound `O=C(N/N=C/c1ccc([N+](=O)[O-])o1)c1ccc(Cl)c(Cl)c1` has an MIC [1] of 4 µM (≈ 1.31 µg/mL), an MIC90 [1] of 7.49 µM (≈ 2.46 µg/mL) and an MIC [2] of 32 µM (≈ 10.5 µg/mL). For the same compound, the MIC90 [2] was 59.7 µM (≈ 19.6 µg/mL), the MIC [3] was 16 µM (≈ 5.25 µg/mL) and the MIC90 [3] was 32.2 µM (≈ 10.6 µg/mL). The “log(1/MIC>90)” value [4] was 5.5, the Activity [5] was “inactive” and the MIC [6] was 64 µM (≈ 21 µg/mL). For the same compound, the MIC90 [6] was 85 µM (≈ 27.9 µg/mL), the Activity [7] was “inactive” and the Activity [8] was “inactive”.
With `O=C(N/N=C/c1ccc([N+](=O)[O-])o1)c1ccc(Cl)cc1` the MIC [1] was 4 µM (≈ 1.17 µg/mL), the MIC90 [1] was 5.52 µM (≈ 1.62 µg/mL) and the MIC [2] was 32 µM (≈ 9.4 µg/mL). The MIC90 [2] was 40.7 µM (≈ 12 µg/mL), the MIC [3] was 32 µM (≈ 9.4 µg/mL) and the MIC90 [3] was 53 µM (≈ 15.6 µg/mL). For the same compound, the “log(1/MIC>90)” value [4] was 5.26, the Activity [5] was “inactive” and the MIC [6] was 64 µM (≈ 18.8 µg/mL). The MIC90 [6] was 102 µM (≈ 30 µg/mL), the Activity [7] was “inactive” and the Activity [8] was “inactive”.
In the case of `COc1ccc(C(=O)N/N=C/c2ccc([N+](=O)[O-])o2)cc1`, the MIC [1] is reported as 4 µM (≈ 1.16 µg/mL), the MIC90 [1] is reported as 4.11 µM (≈ 1.19 µg/mL) and the MIC [2] is reported as 8 µM (≈ 2.31 µg/mL). For the same compound, the MIC90 [2] was 14.6 µM (≈ 4.23 µg/mL), the MIC [3] was 32 µM (≈ 9.26 µg/mL) and the MIC90 [3] was 54.6 µM (≈ 15.8 µg/mL). For the same compound, the “log(1/MIC>90)” value [4] was 5.39, the Activity [5] was “inactive” and the MIC [6] was 32 µM (≈ 9.26 µg/mL). The MIC90 [6] was 84 µM (≈ 24.3 µg/mL), the Activity [7] was “inactive” and the Activity [8] was “inactive”.
`CCCCOc1ccc(C2=NN(C(C)=O)C(c3ccc([N+](=O)[O-])o3)O2)cc1` (centres undefined) was tested, and the MIC [1] was 16 µM (≈ 5.97 µg/mL), the MIC90 [1] was 16.9 µM (≈ 6.3 µg/mL) and the MIC [3] was 32 µM (≈ 11.9 µg/mL). The MIC90 [3] was 41 µM (≈ 15.3 µg/mL), the “log(1/MIC>90)” value [4] was 4.77 and the Activity [5] was “inactive”. For the same compound, the MIC [6] was 64 µM (≈ 23.9 µg/mL), the MIC90 [6] was 77.9 µM (≈ 29.1 µg/mL) and the Activity [7] was “inactive”. The Activity [8] was “inactive”.
With `CC(=O)N1N=C(c2ccc(F)cc2)OC1c1ccc([N+](=O)[O-])o1` (centres undefined) the MIC [1] was 8 µM (≈ 2.55 µg/mL), the MIC90 [1] was 8.43 µM (≈ 2.69 µg/mL) and the MIC [2] was 64 µM (≈ 20.4 µg/mL). The MIC90 [2] was 97.3 µM (≈ 31.1 µg/mL), the MIC [3] was 32 µM (≈ 10.2 µg/mL) and the MIC90 [3] was 43.1 µM (≈ 13.8 µg/mL). The “log(1/MIC>90)” value [4] was 5.07, the Activity [5] was “inactive” and the MIC [6] was 64 µM (≈ 20.4 µg/mL). The MIC90 [6] was 91 µM (≈ 29.1 µg/mL), the Activity [7] was “inactive” and the Activity [8] was “inactive”.
`O=C(N/N=C/c1ccc([N+](=O)[O-])o1)c1ccc(Cl)cc1Cl` showed an MIC [1] of 4 µM (≈ 1.31 µg/mL), an MIC90 [1] of 4.83 µM (≈ 1.58 µg/mL) and an MIC [2] of 32 µM (≈ 10.5 µg/mL). The MIC90 [2] was 58.7 µM (≈ 19.3 µg/mL), the MIC [3] was 32 µM (≈ 10.5 µg/mL) and the MIC90 [3] was 48 µM (≈ 15.8 µg/mL). The “log(1/MIC>90)” value [4] was 5.13, the Activity [5] was “inactive” and the MIC [6] was 64 µM (≈ 21 µg/mL). The MIC90 [6] was 87.7 µM (≈ 28.8 µg/mL), the Activity [7] was “inactive” and the Activity [8] was “inactive”.
Compound `O=C(N/N=C/c1ccc([N+](=O)[O-])o1)c1ccc(C(F)(F)F)cc1` has an MIC [1] of 4 µM (≈ 1.31 µg/mL), an MIC90 [1] of 4.34 µM (≈ 1.42 µg/mL) and an MIC [2] of 32 µM (≈ 10.5 µg/mL). For the same compound, the MIC90 [2] was 60.9 µM (≈ 19.9 µg/mL), the MIC [3] was 32 µM (≈ 10.5 µg/mL) and the MIC90 [3] was 47.8 µM (≈ 15.6 µg/mL). For the same compound, the “log(1/MIC>90)” value [4] was 5.36, the Activity [5] was “inactive” and the MIC [6] was 64 µM (≈ 20.9 µg/mL). The MIC90 [6] was 92.2 µM (≈ 30.2 µg/mL), the Activity [7] was “inactive” and the Activity [8] was “inactive”.
